According to ChEMBL document CHEMBL5058577, “EUbOPEN Chemogenomics Library 2 (Multiplex)” (2022):

System: U2OS
Test: Multiplex assay against U2OS
Type: toxicity, cell-based
Conditions: human
Outline: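 Cells stained live at seeding with Hoechst33342, BioTracker Green Microtubule Cytoskeleton Dye, MitoTracker Red and Annexin V Alexa Fluor 680 were imaged on a CQ1 microscope at 37°C and 5% CO2 after compound addition. Their classification by CellPathfinder machine-learning gating ran from Hoechst high-intensity objects versus normal cells, to healthy, pyknosed or fragmented nuclei among normal cells, to mitotic or apoptotic among pyknosed cells. Tubulin, mitochondrial-mass and membrane-permeability phenotypes are per cents of healthy-nucleus cells.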

[1] = 12 h, 1 µM, compound concentration 1 uM, replicate 1
[2] = 12 h, 1 µM, compound concentration 1 uM, replicate 2
[3] = 12 h, 10 µM, compound concentration 10 uM, replicate 1
[4] = 12 h, 10 µM, compound concentration 10 uM, replicate 2
[5] = 24 h, 1 µM, compound concentration 1 uM, replicate 1
[6] = 24 h, 1 µM, compound concentration 1 uM, replicate 2
[7] = 24 h, 10 µM, compound concentration 10 uM, replicate 1
[8] = 24 h, 10 µM, compound concentration 10 uM, replicate 2
[9] = 48 h, 1 µM, compound concentration 1 uM, replicate 1
[10] = 48 h, 1 µM, compound concentration 1 uM, replicate 2
[11] = 48 h, 10 µM, compound concentration 10 uM, replicate 1
[12] = 48 h, 10 µM, compound concentration 10 uM, replicate 2

Cc1onc(-c2ccccc2Cl)c1C(=O)N(C)c1ccc(Cl)cc1
Population Apoptotic (%) [1]: 82%
Population Fragmented Nuclei (%) [1]: 26%
Population Healthy Nuclei (%) [1]: 67%
Population Hoechst High Intensity Objects (%) [1]: 0%
Population Membrane Permeable-Phenotype (%) [1]: 3%
Population Mitochondria Different-Phenotype (%) [1]: 2%
Population Mitotic Cells (%) [1]: 17%
Population Normal (%) [1]: 99%
Population Pyknosed Nuclei (%) [1]: 6%
Population Tubulin-Different-Phenotype (%) [1]: 1%
Total Cell Count [1]: 277
Population Apoptotic (%) [2]: 78%
Population Fragmented Nuclei (%) [2]: 10%
Population Healthy Nuclei (%) [2]: 79%
Population Hoechst High Intensity Objects (%) [2]: 1%
Population Membrane Permeable-Phenotype (%) [2]: 4%
Population Mitochondria Different-Phenotype (%) [2]: 1%
Population Mitotic Cells (%) [2]: 21%
Population Normal (%) [2]: 98%
Population Pyknosed Nuclei (%) [2]: 10%
Population Tubulin-Different-Phenotype (%) [2]: 3%
Total Cell Count [2]: 136
Population Apoptotic (%) [3]: 79%
Population Fragmented Nuclei (%) [3]: 28%
Population Healthy Nuclei (%) [3]: 58%
Population Hoechst High Intensity Objects (%) [3]: 4%
Population Membrane Permeable-Phenotype (%) [3]: 12%
Population Mitochondria Different-Phenotype (%) [3]: 5%
Population Mitotic Cells (%) [3]: 20%
Population Normal (%) [3]: 95%
Population Pyknosed Nuclei (%) [3]: 12%
Population Tubulin-Different-Phenotype (%) [3]: 5%
Total Cell Count [3]: 244
Population Apoptotic (%) [4]: 77%
Population Fragmented Nuclei (%) [4]: 24%
Population Healthy Nuclei (%) [4]: 56%
Population Hoechst High Intensity Objects (%) [4]: 0%
Population Membrane Permeable-Phenotype (%) [4]: 7%
Population Mitochondria Different-Phenotype (%) [4]: 6%
Population Mitotic Cells (%) [4]: 22%
Population Normal (%) [4]: 99%
Population Pyknosed Nuclei (%) [4]: 19%
Population Tubulin-Different-Phenotype (%) [4]: 4%
Total Cell Count [4]: 113
Population Apoptotic (%) [5]: 100%
Population Fragmented Nuclei (%) [5]: 23%
Population Healthy Nuclei (%) [5]: 70%
Population Hoechst High Intensity Objects (%) [5]: 0%
Population Membrane Permeable-Phenotype (%) [5]: 2%
Population Mitochondria Different-Phenotype (%) [5]: 2%
Population Mitotic Cells (%) [5]: 0%
Population Normal (%) [5]: 99%
Population Pyknosed Nuclei (%) [5]: 5%
Population Tubulin-Different-Phenotype (%) [5]: 0%
Total Cell Count [5]: 328
Population Apoptotic (%) [6]: 83%
Population Fragmented Nuclei (%) [6]: 11%
Population Healthy Nuclei (%) [6]: 81%
Population Hoechst High Intensity Objects (%) [6]: 1%
Population Membrane Permeable-Phenotype (%) [6]: 4%
Population Mitochondria Different-Phenotype (%) [6]: 5%
Population Mitotic Cells (%) [6]: 16%
Population Normal (%) [6]: 98%
Population Pyknosed Nuclei (%) [6]: 7%
Population Tubulin-Different-Phenotype (%) [6]: 2%
Total Cell Count [6]: 168
Population Apoptotic (%) [7]: 72%
Population Fragmented Nuclei (%) [7]: 26%
Population Healthy Nuclei (%) [7]: 62%
Population Hoechst High Intensity Objects (%) [7]: 3%
Population Membrane Permeable-Phenotype (%) [7]: 11%
Population Mitochondria Different-Phenotype (%) [7]: 6%
Population Mitotic Cells (%) [7]: 27%
Population Normal (%) [7]: 96%
Population Pyknosed Nuclei (%) [7]: 11%
Population Tubulin-Different-Phenotype (%) [7]: 4%
Total Cell Count [7]: 299
Population Apoptotic (%) [8]: 64%
Population Fragmented Nuclei (%) [8]: 20%
Population Healthy Nuclei (%) [8]: 66%
Population Membrane Permeable-Phenotype (%) [8]: 8%
Population Mitochondria Different-Phenotype (%) [8]: 7%
Population Mitotic Cells (%) [8]: 35%
Population Pyknosed Nuclei (%) [8]: 13%
Population Tubulin-Different-Phenotype (%) [8]: 7%
Total Cell Count [8]: 129
Population Apoptotic (%) [9]: 87%
Population Fragmented Nuclei (%) [9]: 16%
Population Healthy Nuclei (%) [9]: 75%
Population Hoechst High Intensity Objects (%) [9]: 2%
Population Membrane Permeable-Phenotype (%) [9]: 4%
Population Mitochondria Different-Phenotype (%) [9]: 3%
Population Mitotic Cells (%) [9]: 12%
Population Normal (%) [9]: 97%
Population Pyknosed Nuclei (%) [9]: 7%
Population Tubulin-Different-Phenotype (%) [9]: 2%
Total Cell Count [9]: 450
Population Apoptotic (%) [10]: 89%
Population Fragmented Nuclei (%) [10]: 12%
Population Hoechst High Intensity Objects (%) [10]: 1%
Population Membrane Permeable-Phenotype (%) [10]: 1%
Population Mitochondria Different-Phenotype (%) [10]: 2%
Population Mitotic Cells (%) [10]: 10%
Population Normal (%) [10]: 98%
Population Pyknosed Nuclei (%) [10]: 11%
Population Tubulin-Different-Phenotype (%) [10]: 1%
Total Cell Count [10]: 252
Population Apoptotic (%) [11]: 69%
Population Fragmented Nuclei (%) [11]: 22%
Population Healthy Nuclei (%) [11]: 67%
Population Hoechst High Intensity Objects (%) [11]: 3%
Population Membrane Permeable-Phenotype (%) [11]: 10%
Population Mitochondria Different-Phenotype (%) [11]: 5%
Population Mitotic Cells (%) [11]: 30%
Population Normal (%) [11]: 96%
Population Pyknosed Nuclei (%) [11]: 9%
Population Tubulin-Different-Phenotype (%) [11]: 4%
Total Cell Count [11]: 413
Population Apoptotic (%) [12]: 90%
Population Fragmented Nuclei (%) [12]: 23%
Population Healthy Nuclei (%) [12]: 65%
Population Hoechst High Intensity Objects (%) [12]: 2%
Population Membrane Permeable-Phenotype (%) [12]: 9%
Population Mitotic Cells (%) [12]: 10%
Population Normal (%) [12]: 97%
Population Pyknosed Nuclei (%) [12]: 11%
Population Tubulin-Different-Phenotype (%) [12]: 3%
Total Cell Count [12]: 182
